# TAAR1 antag – antagonists of human TAAR1; Q96RJ0; CHO RD-HGA16 TAAR1, Fluo-8 calcium fluorescence, antagonist; inhibition, % at 3 µM; actives 1.5% (n = 360,000); AID 624466;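 active = inhibition above a per-plate cutoff, the mean inhibition of test compounds on that plate plus 3 SD, cut at about 49% in these data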
#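 Assay system: CHO-derived RD-HGA16 cells stably expressing human TAAR1 plus Gα16. Timing: 140 s kinetic read after compound, 140 s after agonist. Technique: kinetic Fluo-8 calcium fluorescence measurement. Measure: % inhibition of agonist calcium response.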
# OXTR agonist – activates the human oxytocin receptor; CHO-OTR cells, Fluo-8 calcium fluorescence; normalized: DMSO 0%, oxytocin 100%; AID 2435; activation, % at 3 µM; actives 0.32% (n = 320,000); P30559;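 active = activation above the mean of all tested compounds plus 3 SD, cutoff set per screening run, cut at about 20% in these data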;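 note: peak over basal fluorescence ratio from a 100 s FLIPR kinetic read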
# Target sequence (P30559 whole entry, looked up): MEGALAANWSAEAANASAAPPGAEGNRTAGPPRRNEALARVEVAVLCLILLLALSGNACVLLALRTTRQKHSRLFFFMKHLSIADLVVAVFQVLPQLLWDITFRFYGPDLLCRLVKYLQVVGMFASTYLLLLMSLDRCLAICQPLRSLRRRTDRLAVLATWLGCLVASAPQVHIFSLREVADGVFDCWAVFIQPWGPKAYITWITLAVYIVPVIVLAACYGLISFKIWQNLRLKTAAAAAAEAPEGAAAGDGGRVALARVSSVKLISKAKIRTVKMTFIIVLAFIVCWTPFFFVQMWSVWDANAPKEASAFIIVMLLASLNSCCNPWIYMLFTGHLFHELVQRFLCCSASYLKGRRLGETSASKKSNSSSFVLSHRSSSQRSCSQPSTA
# TAAR1 agonist – human TAAR1 agonism; actives 0.99% (n = 360,000); CHO RD-HGA16 TAAR1, Fluo-8 calcium fluorescence; vehicle wells 0%, saturating PEA agonist 100%; activation, % at 3 µM; AID 624467;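 active = activation above the mean activation of all test compounds in the run plus 3 SD, cut at about 38% in these data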
#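 System: CHO-derived RD-HGA16 cells with stable Gα16 and human TAAR1. Times: 17-24 h plating, Fluo-8 75 min 37 °C, 30 min RT. Measured by: calcium-sensitive Fluo-8 signal, excitation 470-495, emission 515-575 nm. Read-out basis: % activation relative to PEA EC100 response. Control set: DMSO and PEA EC100. Repeats: no replicates (n 1).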
# OXTR potentiator – potentiates the human oxytocin receptor response; P30559; CHO-OTR cells, Fluo-8 calcium fluorescence, potentiator mode; 0% = oxytocin EC15, 100% = EC100; activation, % at 3 µM; actives 0.061% (n = 320,000); AID 2445;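 active = activation above that plate's cutoff, the mean activation of tested compounds plus 3 SD, cut at about 6.6% in these data, passing the limit was not always enough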
#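 Measured by – Fluo-8 calcium dye fluorescence · Test system – human OTR in CHO cells · Dosing – one concentration, 3.0 µM compound · Controls – EC15 oxytocin alone as 0%, 75 nM oxytocin as 100% · Evaluation – normalized max/min fluorescence ratio, % activation · Timing – 6 min pre-incubation, 100 s read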
# V1aR counter – activates human V1a receptor in oxytocin agonist counter-screen | AID 2797 | activation, % at 3 µM | CHO-V1R cells, Fluo-8 calcium fluorescence, agonist mode; 0% DMSO, 100% 3 nM vasopressin | P37288 | actives 0.25% (n = 320,000);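 active = activation above the mean activation of all tested compounds plus 3 SD, per screening run, cut at about 20% in these data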;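 note: signal is peak over basal fluorescence ratio across a 100 second FLIPR read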
# TAAR1 ag conf – human TAAR1 agonism, confirmed. shares compounds with TAAR1 agonist. CHO RD-HGA16 TAAR1, Fluo-8 calcium fluorescence; scaled: DMSO 0%, maximal phenethylamine 100%. activation, % at 3 µM. actives 82% (n = 2,400). AID 651783;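 active = activation above a cutoff set at the run's mean compound activation plus 3 SD, cut at about 39% in these data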
# Ga16 nonsel ag – nonselective agonist in parental cells, TAAR1 agonist counter-screen. shares compounds with TAAR1 agonist. CHO-Ga16 parental, Fluo-8 calcium fluorescence; normalized to maximal ATP response, DMSO zero. actives 50% (n = 2,400). activation, % at 3 µM;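 active = activation above the run cutoff, the mean activation over all tested wells plus 3 SD, cut at about 12% in these data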
# TAAR1 desensitize – human TAAR1 agonist that also desensitizes the receptor | shares compounds with TAAR1 agonist | CHO RD-HGA16 hTAAR1, Fluo-8 calcium, beta-PEA response inhibition | inhibition, % at 3 µM | actives 46% (n = 2,400) | AID 651951;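 active = inhibition above the run cutoff, the mean inhibition of all test compounds plus 3 SD, cut at about 49% in these data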;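 note: beta-PEA stimulus applied at its EC80; loss of beta-PEA calcium signal after compound pretreatment read as receptor desensitization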
# Ga16 antag count – nonselective Ga16 antagonism, counter-screen; shares compounds with TAAR1 agonist; CHO-Ga16 ATP-induced calcium, Fluo-8 fluorescence; inhibition, % at 3 µM; actives 39% (n = 2,400);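 active = inhibition above the plate's mean compound inhibition plus 3 SD, computed per plate, cut at about 22% in these data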
# Hits are given with their value; 0 = inactive; - = no result shown. Hits are enriched below; roughly 2.3% of the tested compounds scored in any of these assays.
SMILES,TAAR1 antag,OXTR agonist,TAAR1 agonist,OXTR potentiator,V1aR counter,TAAR1 ag conf,Ga16 nonsel ag,TAAR1 desensitize,Ga16 antag count
CC1CN(Cc2ccccc2)C(=S)N(c2ccccc2)C1=O (stereo not given),0,-,0,-,-,-,-,-,-
COC(=O)c1ccc(NC(=S)NCCc2ccccc2)cc1,54,0,73,0,0,82,12,77,28
CC(C)NC(=O)CSc1nc(N)c(-c2ccccc2)c(=O)[nH]1,0,0,0,0,0,-,-,-,-
COc1ccc(CC(N)c2csc(Nc3cccc(OC)n3)n2)cc1 (stereo not given),0,-,61,-,-,71,30,0,29
CN(Cc1nc2ccccc2[nH]1)C(=O)C1CCC(=O)N(CCc2cccc(F)c2)C1 (stereo not given),0,0,0,0,0,-,-,-,-
CCCOc1c(OC)cccc1C1CC(=O)Nc2cc3c(cc21)OCCO3 (stereo not given),0,0,38.9,0,0,0,0,0,0
NNc1nc2sc3c(c2c(=O)n1-c1ccccc1)CCCC3,0,0,0,0,0,-,-,-,-
C=CC[C@@H](Cc1ccc(F)cc1)C(=O)OC[C@H]1CCCN1C(=O)[C@@H](CC=C)CC(=O)N[C@@H](CO)Cc1ccccc1,0,0,0,0,0,-,-,-,-
NS(=O)(=O)c1ccc(CCNC(=O)COC(=O)CCc2ccccc2)cc1,0,0,0,0,0,-,-,-,-
CCCC(=NC(C)CC)C1=C(O)CC(c2ccccc2)CC1=O (stereo not given),0,0,58,0,0,86,56,0,0
Cc1cccc(C)c1OCCCN1CCOCC1,-,0,-,0,0,-,-,-,-
COc1cccc(Nc2nc(C(N)Cc3ccc(C(F)(F)F)cc3)cs2)n1 (stereo not given),0,-,60,-,-,52,38,54,59
CCCN1CCN(CCCNC(=S)Nc2ccc(F)cc2)CC1,0,0,0,0,0,-,-,-,-
COc1ccc(S(=O)(=O)NNC(=S)NCCc2ccccc2)c(OC)c1,0,0,49.4,0,0,0,0,0,0
O=S(=O)(c1ccc(NC(=S)NCCc2ccccc2)cc1)N1CCOCC1,0,0,74,0,0,86,13,65,26
S=C(NCc1ccccc1)NCc1ccc(CNC(=S)NCc2ccccc2)cc1,65,0,56,0,0,51,20,63,47
CC1CCN(C(=O)c2ccc3c(c2NCCO)C(=O)c2ccccc2C3=O)CC1,0,0,48.1,0,0,0,0,0,24.5
Cc1cc(NC(=O)CN2C(=O)NC(C)(c3ccc(OC(F)F)cc3)C2=O)no1 (stereo not given),0,0,83,0,0,0,0,0,0
CCC1(c2ccc(F)cc2)NC(=O)N(CC(=O)Nc2ccccc2Cl)C1=O (stereo not given),0,23,80,0,22,72,36,0,0
NS(=O)(=O)c1ccc(NC(=S)NCCc2ccccc2)cc1,0,0,54,0,0,82,0,68,0
O=C(CCc1ccccc1)NC1(Cc2ccccc2)CCN(CCc2cccs2)C1=O (stereo not given),0,0,0,0,0,-,-,-,-
COC(=O)c1c(NC(=O)COC(=O)c2ccccn2)sc(C)c1C,0,0,0,0,0,-,-,-,-
O=C(COC(=O)c1ccc(O)cc1)Nc1ccc(OC(F)F)cc1,0,0,66.2,0,0,49.0,0,0,0
CCOC(=O)CSc1nc2c(sc(=S)n2Cc2ccco2)c(=O)n1-c1ccc(F)cc1,0,0,0,0,0,-,-,-,-
